The values that follow come from publication PMC4712096 (The FEBS journal, 2015).

The target of one series is A3G (Homo sapiens, UniProt Q9HC16). Kind of series: Inhibition of deamination activity of purified A3G. The class given is biochemical.
The test system of a further series is SupT1 cells. Kind of series: Alkaline comet assay in SupT1 cells. The class given is cell-based. Particulars: no radiation; Tail DNA % and Olive Tail Moment. Summed up:
(§1)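 Alkaline comet assay. One day after culturing, cells were pre-treated or not with peptides for 2 h, then γ-irradiated (4 Gy) or mock-irradiated. Cells were embedded in low-melting agarose. Lysis was 2 h in ice-cold 2.5 M NaCl, 100 mM EDTA, 10 mM Tris pH 10, 1% Triton X-100 and 10% DMSO. DNA was unwound 20 min at 4°C in NaOH/EDTA pH 13 and electrophoresed 45 V, 20 min. Slides were neutralised and stained with ethidium bromide. Tail DNA % and Olive tail moment were scored from random fields.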

Another series relates to H9 cells. Kind of series: Alkaline comet assay in H9 cells. Particulars: no radiation; Tail DNA % and Olive Tail Moment. The class given is cell-based. In outline:
as §1

Series [1] addresses APOBEC3G (A3G), wild type, C-terminal His6 tag (human) (UniProt Q9HC16).
Series [2] has as its target APOBEC3G (A3G), wild type, C-terminal His6 tag (human, UniProt Q9HC16 1-384). Kind of series: cell-based or functional assay.

Peptide text beside a SMILES is read from it.

A word on the IC50: it is the concentration at which inhibition is half-maximal. A high value points to lower potency. By Ki is commonly meant the dissociation constant of the complex between target and ligand, obtained from inhibition or displacement. Lower therefore signals higher affinity.

Sequence of A3G (Q9HC16 whole entry): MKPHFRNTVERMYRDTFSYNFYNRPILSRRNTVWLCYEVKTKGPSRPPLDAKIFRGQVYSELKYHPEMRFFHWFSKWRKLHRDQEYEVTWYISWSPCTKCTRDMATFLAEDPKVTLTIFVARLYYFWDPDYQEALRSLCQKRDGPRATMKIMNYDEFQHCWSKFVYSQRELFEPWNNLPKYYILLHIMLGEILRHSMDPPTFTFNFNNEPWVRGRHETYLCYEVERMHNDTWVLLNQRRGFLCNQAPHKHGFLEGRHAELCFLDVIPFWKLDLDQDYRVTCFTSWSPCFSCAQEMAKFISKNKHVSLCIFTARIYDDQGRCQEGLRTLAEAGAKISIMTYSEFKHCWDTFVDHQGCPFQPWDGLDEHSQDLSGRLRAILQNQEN
Sequence of APOBEC3G (A3G), wild type, C-terminal His6 tag (human) (Q9HC16 whole entry): as above
Sequence of APOBEC3G (A3G), wild type, C-terminal His6 tag (Q9HC16 whole entry): as above

Molecule `CC(C)C[C@H](NC(=O)[C@H](CCCNC(=N)N)NC(=O)[C@H](C)N)C(=O)N[C@@H](Cc1ccc(O)cc1)C(=O)N[C@@H](Cc1ccc(O)cc1)C(=O)N[C@@H](Cc1ccccc1)C(=O)N[C@@H](Cc1c[nH]c2ccccc12)C(=O)N[C@@H](CC(=O)O)C(=O)N[C@H](C(=O)O)[C@@H](C)O` [Peptide A3F304-312] (H-ARLYYFWDT-OH) gave an IC50 at A3G of 8 µM. In addition, the “DNA damage in non-irradiated SupT1 cells (comet assay)” value with SupT1 cells is “did not induce breaks”. The “DNA damage in non-irradiated H9 cells (comet assay)” value in the series with H9 cells was “did not induce breaks”.

At A3G, `CC(C)C[C@H](NC(=O)[C@@H](N)CCCNC(=N)N)C(=O)N[C@@H](Cc1ccc(O)cc1)C(=O)N[C@@H](Cc1ccc(O)cc1)C(=O)N[C@@H](Cc1ccccc1)C(=O)N[C@@H](Cc1c[nH]c2ccccc12)C(=O)N[C@@H](CC(=O)O)C(=O)O` [Peptide A3F305-311] (H-RLYYFWD-OH) came in with an IC50 of 1 µM. Further, the “DNA damage in non-irradiated SupT1 cells (comet assay)” value in the series on SupT1 cells is given as “did not induce breaks”. Besides, the “DNA damage in non-irradiated H9 cells (comet assay)” value with H9 cells was “did not induce breaks”.

In the case of `CC(C)C[C@H](NC(=O)[C@H](Cc1ccc(O)cc1)NC(=O)[C@@H](NC(=O)[C@H](CCC(=O)O)NC(=O)[C@H](Cc1cnc[nH]1)NC(=O)[C@H](CCCNC(=N)N)NC(=O)CNC(=O)[C@H](CCCNC(=N)N)NC(=O)[C@@H](NC(=O)[C@@H](N)Cc1c[nH]c2ccccc12)C(C)C)[C@@H](C)O)C(=O)N[C@@H](CS)C(=O)N[C@@H](Cc1ccc(O)cc1)C(=O)N[C@@H](CCC(=O)O)C(=O)N[C@H](C(=O)N[C@@H](CCC(=O)O)C(=O)O)C(C)C` [Peptide A3G211-225] (H-WVRGRHETYLCYEVE-OH), the IC50 at A3G is 10 µM.

Consider `CSCC[C@H](NC(=O)[C@@H](N)CCCNC(=N)N)C(=O)N[C@@H](Cc1c[nH]cn1)C(=O)N[C@@H](CC(N)=O)C(=O)N[C@@H](CC(=O)O)C(=O)N[C@H](C(=O)N[C@@H](Cc1c[nH]c2ccccc12)C(=O)N[C@H](C(=O)N[C@@H](CC(C)C)C(=O)N[C@@H](CC(C)C)C(=O)N[C@@H](CC(N)=O)C(=O)N[C@@H](CCC(N)=O)C(=O)N[C@@H](CCCNC(=N)N)C(=O)N[C@@H](CCCNC(=N)N)C(=O)NCC(=O)O)C(C)C)[C@@H](C)O` [Peptide A3G226-240] (H-RMHNDTWVLLNQRRG-OH), for which, on A3G, the IC50 turned out to be 60 µM.

On to `CSCC[C@H](NC(=O)[C@H](Cc1c[nH]cn1)NC(=O)[C@H](Cc1c[nH]cn1)NC(=O)[C@H](CCCCN)NC(=O)[C@@H](N)C(C)C)C(=O)N[C@@H](Cc1ccc(O)cc1)C(=O)N[C@H](C(=O)N[C@@H](CO)C(=O)NCC(=O)N[C@@H](CCCCN)C(=O)N[C@@H](C)C(=O)N[C@@H](CCCNC(=N)N)C(=O)O)C(C)C` [Vif25-36], for which, on A3G, half-maximal inhibition (IC50) was put at 50 µM.

`CSCC[C@H](NC(=O)[C@H](Cc1c[nH]cn1)NC(=O)[C@H](Cc1c[nH]cn1)NC(=O)[C@H](CCCCN)NC(=O)[C@@H](N)C(C)C)C(=O)N[C@@H](Cc1ccc(O)cc1)C(=O)N[C@H](C(=O)N[C@@H](CO)C(=O)NCC(=O)N[C@@H](CCCCN)C(=O)N[C@@H](C)C(=O)N[C@@H](CCCNC(=N)N)C(=O)NCC(=O)N[C@@H](Cc1c[nH]c2ccccc12)C(=O)N[C@@H](Cc1ccccc1)C(=O)O)C(C)C` [Vif25-39] had an IC50 on A3G of 0.6 µM. Further, the “DNA damage in non-irradiated SupT1 cells (comet assay)” value in the series on SupT1 cells is listed as “did not induce any damage”. Besides, in the series with H9 cells, the “DNA damage in non-irradiated H9 cells (comet assay)” value was “did not induce any damage”.

At A3G, `CC[C@H](C)[C@H](N)C(=O)N[C@@H](Cc1c[nH]cn1)C(=O)N[C@@H](CC(C)C)C(=O)N[C@@H](Cc1ccc(O)cc1)C(=O)N[C@@H](Cc1ccc(O)cc1)C(=O)N[C@@H](Cc1ccccc1)C(=O)N[C@@H](CC(=O)O)C(=O)N[C@@H](CS)C(=O)N[C@@H](Cc1ccccc1)C(=O)O` [Vif107-115] (H-IHLYYFDCF-OH) registered a Ki of approximately 1.71 µM. Besides, the “DNA damage in non-irradiated SupT1 cells (comet assay)” value with SupT1 cells was “did not induce any damage”. The “DNA damage in non-irradiated H9 cells (comet assay)” value in the series with H9 cells was “did not induce any damage”.

For the molecule `CSCC[C@H](NC(=O)[C@H](Cc1c[nH]cn1)NC(=O)[C@H](Cc1c[nH]cn1)NC(=O)[C@H](C)NC(=O)[C@@H](N)C(C)C)C(=O)N[C@@H](Cc1ccc(O)cc1)C(=O)N[C@H](C(=O)N[C@@H](CO)C(=O)NCC(=O)N[C@@H](CCCCN)C(=O)N[C@@H](C)C(=O)N[C@@H](CCCNC(=N)N)C(=O)NCC(=O)N[C@@H](Cc1c[nH]c2ccccc12)C(=O)N[C@@H](Cc1ccccc1)C(=O)O)C(C)C` [Vif 25-39 (26A)], the IC50 on A3G is 8 µM.

Regarding `CSCC[C@H](NC(=O)[C@H](C)NC(=O)[C@H](C)NC(=O)[C@H](C)NC(=O)[C@@H](N)C(C)C)C(=O)N[C@@H](Cc1ccc(O)cc1)C(=O)N[C@H](C(=O)N[C@@H](CO)C(=O)NCC(=O)N[C@@H](CCCCN)C(=O)N[C@@H](C)C(=O)N[C@@H](CCCNC(=N)N)C(=O)NCC(=O)N[C@@H](Cc1c[nH]c2ccccc12)C(=O)N[C@@H](Cc1ccccc1)C(=O)O)C(C)C` [Vif 25-39 (26AAA28)] (H-VAAAMYVSGKARGWF-OH), the IC50 against A3G came out at 10 µM.

`CSCC[C@H](NC(=O)[C@H](C)NC(=O)[C@H](C)NC(=O)[C@H](CCCCN)NC(=O)[C@@H](N)C(C)C)C(=O)N[C@@H](Cc1ccc(O)cc1)C(=O)N[C@H](C(=O)N[C@@H](CO)C(=O)NCC(=O)N[C@@H](CCCCN)C(=O)N[C@@H](C)C(=O)N[C@@H](CCCNC(=N)N)C(=O)NCC(=O)N[C@@H](Cc1c[nH]c2ccccc12)C(=O)N[C@@H](Cc1ccccc1)C(=O)O)C(C)C` [Vif 25-39 (27AA28)] (H-VKAAMYVSGKARGWF-OH) displayed an IC50 on A3G of 4.5 µM.

The molecule Vif25-36 (peptide) yielded an IC50 of inhibition of ssDNA deamination by purified A3G in series [1] of 50 µM.

On to Vif25-39 (peptide), for which, in series [1], the IC50 of inhibition of ssDNA deamination by purified A3G was found to be 0.6 µM.

Vif26-39 (peptide) had an IC50 of inhibition of ssDNA deamination by purified A3G in series [1] of 80 µM.

On to Vif105-119 (peptide), for which the IC50 of inhibition of ssDNA deamination by purified A3G in series [1] is 0.1 µM.

In series [1], Vif 25-39 (26A) (peptide) displayed an IC50 of inhibition of ssDNA deamination by purified A3G of 8 µM.

Turning to Vif 25-39 (26AAA28) (peptide), the IC50 of inhibition of ssDNA deamination by purified A3G in series [1] was determined as 10 µM.

Turning to Vif 25-39 (27AA28) (peptide), the IC50 of inhibition of ssDNA deamination by purified A3G in series [1] amounted to 4.5 µM.

With RLYYFWD [A3F305-311], in series [1], the IC50 of inhibition of ssDNA deamination by purified A3G turned out to be 1 µM.

As to RMHNDTWVLLNQRRG [A3G226-240], the IC50 of inhibition of ssDNA deamination by purified A3G in series [1] worked out at 60 µM.

For IHLYYFDCF [Vif107-115], the “IC50 of inhibition of ssDNA deamination by purified A3G” value in series [2] turned out to be 0.1 µM.

In series [1], WVRGRHETYLCYEVE [A3G211-225] came in with an IC50 of inhibition of ssDNA deamination by purified A3G of 10 µM.

Turning to ARLYYFWDT [A3F304-312], the IC50 of inhibition of ssDNA deamination by purified A3G in series [1] worked out at 8 µM.
